Measured values reported in ChEMBL document CHEMBL3997791, “Nanomolar-Potency Aminophenyl-1,3,5-triazine Activators of the Cystic Fibrosis Transmembrane Conductance Regulator (CFTR) Chloride Channel for Prosecretory Therapy of Dry Eye Diseases” (J Med Chem, 2017).
Active and inactive are the calls of the source. The calls are words filed in the database; no cut-off is given here.

Biological target: T1, Cystic fibrosis transmembrane conductance regulator (Homo sapiens, UniProt P13569)
Assay: Activation of human CFTR expressed in FRT cells co-expressing YFP assessed as increase in forskolin-stimulated iodide influx measured after 10 mins for 2 to 12 sec by fluorescence assay
Format: cell-based
Settings: not given
Target sequence in this assay (P13569 whole entry): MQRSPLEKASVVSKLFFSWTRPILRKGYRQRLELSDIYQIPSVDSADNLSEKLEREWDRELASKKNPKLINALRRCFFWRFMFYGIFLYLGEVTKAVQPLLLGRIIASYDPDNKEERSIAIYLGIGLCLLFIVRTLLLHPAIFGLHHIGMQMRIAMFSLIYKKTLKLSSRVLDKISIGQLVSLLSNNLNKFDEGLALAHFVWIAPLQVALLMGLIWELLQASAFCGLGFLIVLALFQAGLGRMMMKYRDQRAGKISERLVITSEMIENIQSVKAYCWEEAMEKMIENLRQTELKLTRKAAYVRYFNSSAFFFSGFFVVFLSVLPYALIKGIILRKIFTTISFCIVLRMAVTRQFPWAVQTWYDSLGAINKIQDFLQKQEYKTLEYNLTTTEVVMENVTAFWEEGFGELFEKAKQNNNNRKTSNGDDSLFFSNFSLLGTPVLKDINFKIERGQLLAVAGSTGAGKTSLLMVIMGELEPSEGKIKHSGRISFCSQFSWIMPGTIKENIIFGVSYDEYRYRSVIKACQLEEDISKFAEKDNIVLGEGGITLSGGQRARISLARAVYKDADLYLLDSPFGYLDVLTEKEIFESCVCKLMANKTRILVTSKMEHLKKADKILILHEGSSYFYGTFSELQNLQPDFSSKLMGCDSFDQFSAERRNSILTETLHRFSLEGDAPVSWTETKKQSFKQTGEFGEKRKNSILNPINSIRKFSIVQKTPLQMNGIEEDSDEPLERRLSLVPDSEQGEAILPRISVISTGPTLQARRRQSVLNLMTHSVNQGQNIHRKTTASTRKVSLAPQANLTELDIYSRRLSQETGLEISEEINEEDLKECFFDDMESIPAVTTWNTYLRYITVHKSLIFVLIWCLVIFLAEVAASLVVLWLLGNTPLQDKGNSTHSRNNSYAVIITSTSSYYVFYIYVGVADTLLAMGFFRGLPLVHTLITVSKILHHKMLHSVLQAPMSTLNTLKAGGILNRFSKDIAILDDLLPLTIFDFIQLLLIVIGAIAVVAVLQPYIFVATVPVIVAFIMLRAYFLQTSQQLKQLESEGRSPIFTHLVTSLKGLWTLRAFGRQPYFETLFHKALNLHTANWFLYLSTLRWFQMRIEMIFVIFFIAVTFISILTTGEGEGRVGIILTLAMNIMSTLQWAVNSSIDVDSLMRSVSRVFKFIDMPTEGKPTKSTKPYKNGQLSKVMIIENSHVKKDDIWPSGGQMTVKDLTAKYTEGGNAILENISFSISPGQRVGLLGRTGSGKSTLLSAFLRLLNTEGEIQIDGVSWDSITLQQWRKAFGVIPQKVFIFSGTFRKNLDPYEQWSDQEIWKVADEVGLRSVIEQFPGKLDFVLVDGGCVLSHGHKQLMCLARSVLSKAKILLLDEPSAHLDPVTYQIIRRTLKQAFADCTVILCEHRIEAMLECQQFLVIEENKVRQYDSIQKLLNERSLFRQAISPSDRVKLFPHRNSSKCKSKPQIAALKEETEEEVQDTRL

SMILES	EC50 [nM]
CCN(CC)c1nc(Nc2cccc([N+](=O)[O-])c2)nc(OC(C(F)(F)F)C(F)(F)F)n1	200
CCN(CC)c1nc(Nc2ccc([N+](=O)[O-])cc2)nc(OC(C(F)(F)F)C(F)(F)F)n1	18000
CCN(CC)c1nc(Nc2ccc(C(=O)O)cc2)nc(OCC(F)(F)C(F)F)n1	2500
CCN(CC)c1nc(Nc2ccc3[nH]ncc3c2)nc(OC(C(F)(F)F)C(F)(F)F)n1	2800
CCN(CC)c1nc(Nc2cccc(Cl)c2)nc(OC(C(F)(F)F)C(F)(F)F)n1	2800

System: not listed separately
Assay: Metabolic stability in rat hepatic microsomes assessed as parent compound remaining at 5 uM after 60 mins in presence of NADPH by LC-MS analysis
Format: ADME, Microsome
Settings: liver microsomes, read-out: Stability
Method in brief: (§1)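 Compound at 5 μM incubated at 37 °C with rat liver microsomes (1 mg/mL) in potassium phosphate buffer with 1 mM NADPH; quenched with ice-cold EtOAc, centrifuged, supernatant analysed by LC/MS (C18, water/acetonitrile with 0.1% formic acid gradient, UV 254 nm) for parent remaining; mean ± SEM, n = 3.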

SMILES	remaining at 1 h, 5 µM [%]
CCN(CC)c1nc(Nc2ccc3ncoc3c2)nc(OC(C(F)(F)F)C(F)(F)F)n1	60

System: Mus musculus
Assay: Induction of tear secretion in mouse at 250 pmol administered as single topical dose up to 8 hrs by phenol red thread test
Format: functional
Settings: not given
Method in brief: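 Mice 8–12 weeks (25–35 g); single ocular dose of 250 pmol (100 μM) in 2.5 μL vehicle (0.3% CMC in Ringer's), both eyes treated identically, vehicle control. Tear volume by phenol red thread, 10 s in lateral canthus under isoflurane, before and at set times after dosing. 5 mice, 10 eyes per condition; two-way ANOVA with Dunnett test.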

SMILES	Activity
CCN(CC)c1nc(Nc2ccccc2)nc(OC(C(F)(F)F)C(F)(F)F)n1	Active

Biological target: T1, Cystic fibrosis transmembrane conductance regulator
Assay: Activation of human CFTR expressed in FRT cells co-expressing YFP assessed as increase in forskolin-stimulated iodide influx at 10 uM measured after 10 mins for 2 to 12 sec by fluorescence assay
Format: cell-based
Settings: not given
Method in brief: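 FRT cells stably coexpressing human wild-type CFTR and YFP-H148Q halide sensor; PBS wash, then 10 min with compound in PBS containing 125 nM forskolin. Plate reader: 2 s baseline, then 12 s after rapid iodide-containing solution addition; initial iodide influx rate taken as linear measure of channel function.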
Target sequence in this assay (P13569 whole entry, looked up): as the sequence (P13569 whole entry) above

SMILES	Activity
FC(F)(F)C(Oc1nc(N2CCCCCC2)nc(N(c2ccccc2)c2ccccc2)n1)C(F)(F)F	inactive
CN(C)c1nc(Nc2ccc(OC(F)(F)F)cc2)nc(OCC(F)(F)F)n1	inactive
O=[N+]([O-])c1cccc(Nc2nc(OC(C(F)(F)F)C(F)(F)F)nc(OC(C(F)(F)F)C(F)(F)F)n2)c1	inactive
CC(C)Nc1nc(Nc2ccc([N+](=O)[O-])cc2)nc(OC(C(F)(F)F)C(F)(F)F)n1	inactive
Fc1ccc(Nc2nc(OC(C(F)(F)F)C(F)(F)F)nc(N3CCCCC3)n2)cc1	inactive
FC(F)(F)COc1nc(Nc2ccccc2)nc(OCC(F)(F)F)n1	inactive
COc1ccc(Nc2nc(NC3CCCCC3)nc(OC(C(F)(F)F)C(F)(F)F)n2)cc1	inactive
CNc1nc(Nc2ccc([N+](=O)[O-])cc2)nc(OCC(F)(F)C(F)F)n1	Active
Cc1ccc(Nc2nc(OC(C(F)(F)F)C(F)(F)F)nc(OC(C(F)(F)F)C(F)(F)F)n2)cc1	inactive
CNc1nc(Nc2ccc(C(C)=O)cc2)nc(OC(C(F)(F)F)C(F)(F)F)n1	inactive
Cc1ccccc1Nc1nc(OC(C(F)(F)F)C(F)(F)F)nc(OC(C(F)(F)F)C(F)(F)F)n1	inactive
C=CCNc1nc(Nc2cccc([N+](=O)[O-])c2)nc(OC(C(F)(F)F)C(F)(F)F)n1	Active
FC(F)(F)C(Oc1nc(Nc2ccc(Cl)cc2)nc(N2CCOCC2)n1)C(F)(F)F	inactive
CC(=O)c1ccc(Nc2nc(OC(C(F)(F)F)C(F)(F)F)nc(OC(C(F)(F)F)C(F)(F)F)n2)cc1	inactive
O=[N+]([O-])c1ccccc1Nc1nc(OC(C(F)(F)F)C(F)(F)F)nc(OC(C(F)(F)F)C(F)(F)F)n1	inactive
O=[N+]([O-])c1ccc(Nc2nc(OC(C(F)(F)F)C(F)(F)F)nc(OC(C(F)(F)F)C(F)(F)F)n2)cc1	inactive
CCC(C)Nc1nc(Nc2ccc([N+](=O)[O-])cc2)nc(OC(C(F)(F)F)C(F)(F)F)n1 (configuration not stated)	inactive
CNc1nc(Nc2ccccc2C(F)(F)F)nc(OC(C(F)(F)F)C(F)(F)F)n1	inactive
FC(F)(F)C(Oc1nc(Nc2cccnc2)nc(OC(C(F)(F)F)C(F)(F)F)n1)C(F)(F)F	inactive
Cc1ccc(Nc2nc(OC(C(F)(F)F)C(F)(F)F)nc(N3CCCCC3)n2)cc1	inactive
FC(F)(F)C(Oc1nc(Nc2ccccc2)nc(OC(C(F)(F)F)C(F)(F)F)n1)C(F)(F)F	inactive
FC(F)(F)COc1nc(Nc2ccc(OC(F)(F)Cl)cc2)nc(OCC(F)(F)F)n1	inactive
CCN(CC)c1nc(Nc2ccccc2)nc(OC(C(F)(F)F)C(F)(F)F)n1	Active
COc1nc(Nc2ccc(OC)c(Cl)c2)nc(OC)n1	inactive
COc1nc(Nc2ccc([N+](=O)[O-])cc2)nc(OC)n1	inactive
FC(F)(F)COc1nc(Nc2ccc(OC(F)(F)F)cc2)nc(NC2CC2)n1	inactive
CC(=O)N1CCN(c2nc(Nc3ccccc3C(=O)c3ccccc3)nc(OC(C(F)(F)F)C(F)(F)F)n2)CC1	inactive
CNc1nc(Nc2ccc(OC(F)(F)Cl)cc2)nc(OCC(F)(F)F)n1	inactive
CC(C)(C)Nc1nc(Nc2ccc(OC(F)(F)Cl)cc2)nc(OCC(F)(F)F)n1	inactive

System: not listed separately
Assay: Metabolic stability in rat hepatic microsomes assessed as parent compound remaining at 5 uM after 15 mins in presence of NADPH by LC-MS analysis
Format: ADME, Microsome
Settings: liver microsomes, read-out: Stability
Method in brief: as §1

SMILES	remaining at […], 5 µM [%]
CCN(CC)c1nc(Nc2ccccc2)nc(OC(C(F)(F)F)C(F)(F)F)n1	< 40
